Results taken from ChEMBL document CHEMBL1132700, “Design, synthesis, structure-activity relationships, and biological characterization of novel arylalkoxyphenylalkylamine sigma ligands as potential antipsychotic drugs” (J Med Chem, 1999).

How the values were obtained:
Mus musculus [1] = test: Effect at an intraperitoneal dose of 10 mg/kg against methamphetamine-induced hyperlocomotion in mice; type: functional
D(2) dopamine receptor = D(2) dopamine receptor (Rattus norvegicus, UniProt P61169); test: Inhibitory concentration against radioligand [3H](-)-sulpiride binding to Dopamine receptor D2 in rat
Outline: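 Striatal membranes from male Wistar rats (200–250 g), homogenized in 50 mM Tris/HCl pH 7.7, washed by repeated 50000g spins. Filtration on PEI-soaked glass-fiber filters, then scintillation counting. IC50 by nonlinear curve fitting, duplicate determinations.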

[2] = target: Serotonin 2 (5-HT2) receptor (Rattus norvegicus, UniProt P30994+P08909+P14842); test: Inhibitory concentration against radioligand [3H]ketanserin binding to 5-hydroxytryptamine 2 receptor in rat
Outline: (§1)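 Male Wistar rat brain membranes in 50 mM Tris/HCl pH 7.7. Radioligands: PCP site 5 nM [3H]-PCP; D1 1 nM [3H]-SCH23390; 5-HT1A 0.2 nM [3H]-8-OH-DPAT; 5-HT2 5 nM [3H]-ketanserin; α1 0.2 nM [3H]-prazosin. Competition with at least five drug concentrations, filtration on PEI-soaked glass-fiber filters, scintillation counting, IC50 by nonlinear curve fit.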

D(1A) dopamine receptor = D(1A) dopamine receptor (Rattus norvegicus, UniProt P18901); test: Inhibitory concentration against radioligand [3H]SCH-23390 binding to Dopamine receptor D1 in rat; outline: as §1
Mus musculus [3] = species: Mus musculus; test: Effective dose against (+)-SKF-10047-induced stereotyped behavior in mice was determined; type: functional
Outline: (§2)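 Male ICR mice (25–30 g, 10 per group) acclimatized at least 1 h. Test drug given orally 30 min before (+)-SKF10,047 30 mg/kg ip. Stereotypy scored on a 0–5 scale from 10 min post-injection, every 5 min for 40 min. Vehicle plus three doses were tested. Total score expressed as percent of control, and ED25 derived.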

[4] = target: T1, Adrenergic receptor alpha-1 (Rattus norvegicus, UniProt P15823+P23944+P43140); test: Inhibitory concentration against radioligand [3H]prazosin binding to Alpha-1 adrenergic receptor in rat; outline: as §1
T1 sequence (P15823 whole entry): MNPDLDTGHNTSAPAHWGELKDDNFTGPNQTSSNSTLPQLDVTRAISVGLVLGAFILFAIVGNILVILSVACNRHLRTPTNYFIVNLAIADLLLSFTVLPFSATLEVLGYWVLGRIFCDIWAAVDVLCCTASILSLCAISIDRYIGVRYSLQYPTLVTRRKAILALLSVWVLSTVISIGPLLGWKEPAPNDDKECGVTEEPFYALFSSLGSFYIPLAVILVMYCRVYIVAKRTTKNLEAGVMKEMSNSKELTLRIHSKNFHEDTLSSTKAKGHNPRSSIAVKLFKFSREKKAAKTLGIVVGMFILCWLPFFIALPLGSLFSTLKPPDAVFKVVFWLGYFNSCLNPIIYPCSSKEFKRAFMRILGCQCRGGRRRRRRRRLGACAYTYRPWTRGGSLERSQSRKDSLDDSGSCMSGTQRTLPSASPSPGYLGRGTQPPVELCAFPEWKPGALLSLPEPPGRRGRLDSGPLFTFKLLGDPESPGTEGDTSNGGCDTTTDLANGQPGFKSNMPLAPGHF
T1 sequence (P23944 whole entry): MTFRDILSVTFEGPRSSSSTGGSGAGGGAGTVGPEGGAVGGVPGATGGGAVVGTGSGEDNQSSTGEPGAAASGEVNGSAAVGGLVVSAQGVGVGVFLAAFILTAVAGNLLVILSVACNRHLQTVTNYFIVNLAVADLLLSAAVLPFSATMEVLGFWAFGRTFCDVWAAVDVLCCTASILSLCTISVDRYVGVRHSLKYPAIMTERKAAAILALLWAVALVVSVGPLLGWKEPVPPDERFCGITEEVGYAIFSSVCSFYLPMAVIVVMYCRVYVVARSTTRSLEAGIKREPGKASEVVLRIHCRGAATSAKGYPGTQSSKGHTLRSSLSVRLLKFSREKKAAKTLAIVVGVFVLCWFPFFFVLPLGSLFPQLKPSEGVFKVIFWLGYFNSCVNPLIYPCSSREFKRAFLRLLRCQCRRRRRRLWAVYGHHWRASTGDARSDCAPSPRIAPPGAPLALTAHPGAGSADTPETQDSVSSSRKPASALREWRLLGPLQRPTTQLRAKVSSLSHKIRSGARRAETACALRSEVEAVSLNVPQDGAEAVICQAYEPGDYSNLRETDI
T1 sequence (P43140 whole entry): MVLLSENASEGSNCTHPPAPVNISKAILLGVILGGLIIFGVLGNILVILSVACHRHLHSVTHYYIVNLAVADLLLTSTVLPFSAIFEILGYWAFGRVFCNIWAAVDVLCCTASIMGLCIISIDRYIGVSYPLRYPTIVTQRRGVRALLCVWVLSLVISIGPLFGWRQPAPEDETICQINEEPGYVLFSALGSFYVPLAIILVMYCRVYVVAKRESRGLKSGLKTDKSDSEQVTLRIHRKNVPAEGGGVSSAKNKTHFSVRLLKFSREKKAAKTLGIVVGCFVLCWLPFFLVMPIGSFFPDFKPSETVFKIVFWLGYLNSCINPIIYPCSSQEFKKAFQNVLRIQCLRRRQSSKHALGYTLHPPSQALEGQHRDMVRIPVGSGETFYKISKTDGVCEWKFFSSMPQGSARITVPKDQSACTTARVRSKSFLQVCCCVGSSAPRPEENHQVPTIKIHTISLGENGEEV

[5] = target: Glutamate receptor ionotropic, NMDA 1 (Rattus norvegicus, UniProt P35439); test: Inhibitory concentration against radioligand [3H]PCP binding to PCP site of N-methyl-D-aspartate glutamate receptor in rat; outline: as §1
[6] = target: T2, 5-hydroxytryptamine receptor 1A (Rattus norvegicus, UniProt P19327); test: Inhibitory concentration against radioligand [3H]hydroxy-2-(di-n-propylamino)-tetralin binding to 5-hydroxytryptamine 1A receptor in rat; outline: as §1
T2 sequence (P19327 whole entry): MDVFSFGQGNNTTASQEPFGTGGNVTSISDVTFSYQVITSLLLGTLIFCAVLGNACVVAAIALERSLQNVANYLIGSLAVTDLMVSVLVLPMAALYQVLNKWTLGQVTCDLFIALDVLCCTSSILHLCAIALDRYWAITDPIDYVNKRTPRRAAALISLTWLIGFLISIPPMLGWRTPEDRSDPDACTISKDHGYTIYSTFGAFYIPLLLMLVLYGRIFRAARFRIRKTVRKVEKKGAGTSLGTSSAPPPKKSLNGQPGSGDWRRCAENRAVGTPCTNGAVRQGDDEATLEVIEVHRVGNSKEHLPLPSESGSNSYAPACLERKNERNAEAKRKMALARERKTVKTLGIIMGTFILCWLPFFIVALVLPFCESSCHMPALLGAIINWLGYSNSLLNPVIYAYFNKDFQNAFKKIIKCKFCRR

Mus musculus [7] = test: Effect at an intraperitoneal dose of 30 mg/Kg against (+)-SKF-10047-induced stereotyped behavior in mice was determined; type: functional; outline: as §2
[8] = target: Sigma non-opioid intracellular receptor 1 (Rattus norvegicus, UniProt Q9R0C9); test: Inhibitory concentration against radioligand [3H]3-PPP binding to Sigma opioid receptor type 1 in rat brain membrane; type: cell membranes
Outline: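 Rat whole-brain membranes from male Wistar rats (200–250 g), homogenized in 50 mM Tris/HCl pH 7.7, washed by repeated 50000g spins. Incubated with 2 nM [3H]-(+)-3-PPP and at least five concentrations of unlabeled drug. Filtered on polyethylenimine-soaked glass-fiber filters and counted by scintillation. IC50 from nonlinear curve fitting of competition data, duplicate determinations.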

D(1A) dopamine receptor, sequence (P18901 whole entry): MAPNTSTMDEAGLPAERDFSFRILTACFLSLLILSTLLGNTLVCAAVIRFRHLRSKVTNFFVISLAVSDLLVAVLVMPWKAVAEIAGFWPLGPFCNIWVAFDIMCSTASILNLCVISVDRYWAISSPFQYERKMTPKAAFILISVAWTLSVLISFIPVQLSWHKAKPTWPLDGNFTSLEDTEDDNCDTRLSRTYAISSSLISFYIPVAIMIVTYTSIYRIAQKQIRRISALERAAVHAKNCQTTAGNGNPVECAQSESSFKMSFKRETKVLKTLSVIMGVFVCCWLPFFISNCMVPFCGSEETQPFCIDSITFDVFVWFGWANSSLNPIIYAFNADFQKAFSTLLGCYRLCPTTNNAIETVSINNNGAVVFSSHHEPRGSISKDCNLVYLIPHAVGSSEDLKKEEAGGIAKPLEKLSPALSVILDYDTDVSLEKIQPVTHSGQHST
D(2) dopamine receptor, sequence (P61169 whole entry): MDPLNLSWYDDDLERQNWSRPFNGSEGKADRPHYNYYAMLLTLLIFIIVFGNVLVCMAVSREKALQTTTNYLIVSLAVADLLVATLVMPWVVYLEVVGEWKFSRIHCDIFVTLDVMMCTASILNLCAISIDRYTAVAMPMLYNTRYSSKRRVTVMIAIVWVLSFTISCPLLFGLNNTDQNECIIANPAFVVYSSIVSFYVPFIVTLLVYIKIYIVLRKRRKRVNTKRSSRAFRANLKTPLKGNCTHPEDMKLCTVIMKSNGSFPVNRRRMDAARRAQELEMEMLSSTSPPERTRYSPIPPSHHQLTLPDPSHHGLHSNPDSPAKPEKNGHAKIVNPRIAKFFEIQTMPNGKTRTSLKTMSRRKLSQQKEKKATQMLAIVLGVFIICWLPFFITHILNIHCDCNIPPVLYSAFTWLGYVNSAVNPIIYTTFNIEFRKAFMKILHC
Sigma non-opioid intracellular receptor 1, sequence (Q9R0C9 whole entry): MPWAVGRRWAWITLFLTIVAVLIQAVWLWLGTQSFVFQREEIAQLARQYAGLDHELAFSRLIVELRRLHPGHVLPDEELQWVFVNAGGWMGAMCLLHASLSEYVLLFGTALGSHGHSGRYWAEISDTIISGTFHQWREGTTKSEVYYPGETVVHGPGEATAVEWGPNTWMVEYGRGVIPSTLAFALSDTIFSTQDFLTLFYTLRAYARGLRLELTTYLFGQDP

| Compound | Control (Mus musculus [1]) | IC50 (D(2) dopamine receptor) | IC50 [2] | IC50 (D(1A) dopamine receptor) | ED25 (Mus musculus [3]) | IC50 [4] | IC50 [5] | IC50 [6] | Control (Mus musculus [7]) | IC50 [8] |
| --- | --- | --- | --- | --- | --- | --- | --- | --- | --- | --- |
| CCCN(CCC)CCc1ccc(OC)c(OCCc2ccccc2)c1.Cl | 119% | > 1000 nM | > 1000 nM | > 1000 nM | 6.5 mg/kg | 10800 nM | > 1000 nM | 6460 nM | – | – |
| CCCN(CCC)CCc1cccc(OC)c1OCc1ccccc1.O=C(O)C(=O)O | – | > 1000 nM | – | – | – | – | – | – | 64% | 26 nM |
| CCCN(CCC)CCCc1ccc(OC)c(OCCc2ccccc2)c1.Cl | 99% | – | > 1000 nM | > 1000 nM | 44 mg/kg | 14100 nM | > 1000 nM | 373 nM | – | 1 nM |
| CCCN(CCC)CCc1cccc(OC)c1OCCc1ccccc1.Cl | 98% | > 1000 nM | 8800 nM | > 1000 nM | 79 mg/kg | 11700 nM | > 10000 nM | 3580 nM | – | – |
